For orientation: CC50 means the concentration giving 50% cytotoxicity.

This test has as its system HEp-2 viability, luminescence (CellTiter-Glo). Briefly: HEp-2 cell cytotoxicity, dose response, cytotoxicity control for RSV antiviral project, synthesized compounds, set 9 (AID 504826). An outline of the steps:
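test system = uninfected HEp-2 cells | input = 10,595 HEp-2 cells per well | dosing = 8 points, 1:2 steps, 0.5% DMSO | incubation = 6-day compound exposure, 37 °C | technique = ATP luminescence (CellTiter-Glo)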
With `COCCCNC(=O)c1ccc(Cn2c(=O)c3ccccc3n(Cc3ccc(C(F)(F)F)cc3)c2=O)cc1`, the cytotoxic concentration (CC50) was 95.7 µM.
For `COCCCNC(=O)c1ccc(Cn2c(=O)c3ccccc3n(Cc3ccc(C)c(C(F)(F)F)c3)c2=O)cc1` the value was 75.2 µM; for `COCCCNC(=O)c1ccc(Cn2c(=O)c3ccccc3n(Cc3ccc(OC)cc3)c2=O)cc1`, 121 µM; for `COCCCNC(=O)c1ccc(Cn2c(=O)c3ccccc3n(Cc3ccc(Br)cc3)c2=O)cc1`, 126 µM.
For `COCCCNC(=O)c1ccc(Cn2c(=O)c3ccccc3n(Cc3ccc([N+](=O)[O-])cc3)c2=O)cc1`, the CC50 is 115 µM.
For `Cc1ccc(C)c(NC(=O)[C@@H]2CCCN2S(=O)(=O)c2cccc3cccnc23)c1` the value was 25 µM.
For `COc1ccccc1CNC(=O)C1CCN(S(=O)(=O)c2cccc3nonc23)CC1` the value was 146 µM.

The values are drawn from PubChem BioAssay AID504826 (Southern Research Specialized Biocontainment Screening …, 2011).
